Screens deposited in PubChem by several laboratories.
NF-kB expr up = compounds increasing NF-kB expression in human neuronal cells. 190,000 tested, 1.6% active. AID 1239. NF-kB reporter expression; stronger effect = higher value. fold change at 12.5 µM; in the data active = fold change above about 3.3
APP 5'UTR act = APP 5'UTR luciferase reporter activation. SH-SY5Y APP 5'UTR luciferase reporter, luminescence; zero percent = DMSO vehicle wells. activation, % at 2 µM. 190,000 tested, 1% active. AID 1276;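 active = activation above a set limit, based on mean plus 3 SD of controls, cut at about 140% in these data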
FLuc inh counter = counter-screen for luciferase assay inhibitors: firefly luciferase inhibition; P08659; ATPLite firefly luciferase biochemical luminescence, 10 min; inhibition, % at 10 µM; 200,000 tested, 1.5% active; AID 1006;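 active = inhibition above about 50% when tested at 10 µM, limit read from the data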
Target sequence (P08659 whole entry, looked up): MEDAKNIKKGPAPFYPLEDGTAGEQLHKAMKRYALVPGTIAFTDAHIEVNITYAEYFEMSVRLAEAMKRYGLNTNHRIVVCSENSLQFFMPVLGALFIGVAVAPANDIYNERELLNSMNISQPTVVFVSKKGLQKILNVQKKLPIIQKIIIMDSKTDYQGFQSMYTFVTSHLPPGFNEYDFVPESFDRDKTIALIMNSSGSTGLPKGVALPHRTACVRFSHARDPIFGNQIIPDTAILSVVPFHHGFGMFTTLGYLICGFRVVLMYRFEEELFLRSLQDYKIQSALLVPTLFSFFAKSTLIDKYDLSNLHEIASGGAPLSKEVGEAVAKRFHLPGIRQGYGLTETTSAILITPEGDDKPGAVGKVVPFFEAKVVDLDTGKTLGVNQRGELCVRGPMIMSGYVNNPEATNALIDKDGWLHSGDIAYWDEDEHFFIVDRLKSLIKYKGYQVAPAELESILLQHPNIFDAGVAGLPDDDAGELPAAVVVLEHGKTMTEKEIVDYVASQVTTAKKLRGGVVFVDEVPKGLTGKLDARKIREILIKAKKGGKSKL
FLuc act counter = firefly luciferase counter-screen for stimulation assays; 200,000 tested, under 10 active; P08659; ATPlite luciferase biochemical, luminescence, 10 min; 0 = ATP-free wells, 1 = DMSO control; activation factor at 10 µM;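 active = luciferase activation factor, scaled between plate controls, of at least 2 with compound at 10 µM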
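Assay system: Luciferase/luciferin reagent mix; Medium: PBS as buffer for the ATP substrate; Dosing: test compounds dosed from 2 mM stocks in 100% DMSO; Times: 10 min, room temperature; Signal: luminescence from luciferase reaction; Read-out: luciferase activation; Controls: No-ATP low control, compound-free enzyme-plus-ATP high control.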
PPC-1+TRAIL kill = compounds killing PPC-1 cancer cells with TRAIL present (potentiator screen, no TRAIL-free arm); PPC-1 cells + TRAIL, ATPLite viability luminescence; cell killing (% activity), % at 4 µM or 5 µM; 220,000 tested, 0.41% active; AID 1443;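 active = cell killing above 50% in the first pass at 4 µM, then a duplicate retest at 5 µM averaging 50% or more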
C8 TRAIL sens = sensitizes caspase-8 expressing cells to TRAIL; NB7+C8 cells + TRAIL, ATPlite viability luminescence; inhibition (viability loss, TRAIL sensitization), % at 10 µM; 360,000 tested, 1% active; AID 624354;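 active = compounds causing at least 50% loss of cell viability in the single-dose screen, relative to plate controls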
Each line names hits and unclear results; the compound was inactive in the other large screens. Shown are actives, neighbours in structure and some others; about 2.2% of the full set was active somewhere.

O=C(Nc1ccc2nsnc2c1)C1CC1	none
COc1ccc(/C=C/c2nc3sc4c(c3c(=O)o2)CCC4)cc1	none (no result: NF-kB expr up, FLuc inh counter, FLuc act counter, PPC-1+TRAIL kill)
COc1ccc(-c2cc(-c3cc(C)ccc3O)[nH]n2)cc1	NF-kB expr up 17.7
C=CCSc1nnc(-c2ccc(Cl)cc2Cl)o1	NF-kB expr up 7.5, APP 5'UTR act 158.9, FLuc inh counter 59.3
COc1ccc(-c2cc(-c3ccc(C)cc3)n[nH]2)c(O)c1	none (no result: NF-kB expr up, APP 5'UTR act, FLuc inh counter, FLuc act counter, PPC-1+TRAIL kill)
O=C(Nc1ccc2nsnc2c1)NC1CCCCC1	NF-kB expr up 3.77
CCCn1c(O)c(/C=C2\C=NN=C2c2ccccc2)sc1=S	C8 TRAIL sens 76.4
O=C(Nc1cnn(C23CC4CC(CC(C4)C2)C3)c1)c1cnn2c(C(F)(F)F)cc(-c3ccco3)nc12	C8 TRAIL sens 64
CS(=O)(=O)c1ncc(Cl)c(C(=O)Nc2ccc(N3CCOCC3)cc2)n1	C8 TRAIL sens 72.7
O=[N+]([O-])c1ccc(N=Nc2c(O)[nH]c3ccc(F)cc23)cc1	C8 TRAIL sens 53.6 (no result: NF-kB expr up, APP 5'UTR act, FLuc inh counter, FLuc act counter, PPC-1+TRAIL kill)
Cc1cccc(NC(=O)c2ccc(C)c(S(=O)(=O)N3CCOCC3)c2)n1	none (no result: NF-kB expr up, APP 5'UTR act, FLuc inh counter, FLuc act counter, PPC-1+TRAIL kill)
Cc1ccc(S(=O)(=O)N2CCCC2CNC(=O)C(=O)NCc2ccccn2)cc1 (stereo unspecified)	none (no result: NF-kB expr up, APP 5'UTR act, FLuc inh counter, FLuc act counter, PPC-1+TRAIL kill)
CCn1c(C)nc2cc(C(=O)NN=Cc3ccccc3OC(F)F)ccc21	none (no result: NF-kB expr up, APP 5'UTR act, FLuc inh counter, FLuc act counter, PPC-1+TRAIL kill)
Cc1ccc(N2CCN(S(=O)(=O)c3ccc(Cl)s3)CC2C)cc1 (stereo unspecified)	none (no result: NF-kB expr up, APP 5'UTR act, FLuc inh counter, FLuc act counter, PPC-1+TRAIL kill)
CC(=O)Nc1nccc(-c2cc(-c3ccccc3)no2)n1	none (no result: NF-kB expr up, APP 5'UTR act, FLuc inh counter, FLuc act counter, C8 TRAIL sens)
Nc1ccc2oc(-c3ccccc3Cl)nc2c1	FLuc inh counter 74.6
O=C(Cc1ccccc1)Nc1nc(=O)c2ccccc2s1	none
c1ccc(CSc2ncn(-c3ccccc3)n2)cc1	NF-kB expr up 4.31
CCCCOc1ccc(-c2ncc(C(=O)O)c(C)n2)cc1	NF-kB expr up 4.3, APP 5'UTR act 165
Cc1ccc(C(=O)O)cc1NC(=S)NC(=O)c1ccc(-c2ccccc2)cc1	FLuc inh counter 86
CCn1c(NC(=O)c2ccc(F)cc2)c2ccccc2nc1=O	none (no result: APP 5'UTR act)
COc1ccc(/C(N)=N/OC(=O)CC2CCCCC2)cc1OC	C8 TRAIL sens 72.8 (no result: NF-kB expr up, APP 5'UTR act, FLuc inh counter, FLuc act counter, PPC-1+TRAIL kill)
CN(Cc1cnn(Cc2ccccc2)c1)C(=O)CN=C1NS(=O)(=O)c2ccccc21	none (no result: NF-kB expr up, APP 5'UTR act, FLuc inh counter, FLuc act counter, PPC-1+TRAIL kill)
O=C(O)c1ccc(NC2=C(Cl)C(=O)c3ccccc3C2=O)cc1	none (no result: NF-kB expr up, APP 5'UTR act, FLuc inh counter, FLuc act counter)
OCC1OC(n2cnc3c(NCc4ccccc4O)ncnc32)C(O)C1O (stereo unspecified)	C8 TRAIL sens 75.7 (no result: NF-kB expr up, APP 5'UTR act, FLuc inh counter, FLuc act counter, PPC-1+TRAIL kill)
COc1ccc(C(=O)c2c(C(F)(F)F)oc3c2C(=O)c2ccccc2C3=O)cc1	C8 TRAIL sens 98
O=[N+]([O-])c1ccccc1OCc1nc(-c2cccs2)no1	NF-kB expr up 7.56, APP 5'UTR act 185.1
C=CCNC(=S)NNC(=O)COc1ccc(Br)cc1	none
COC(=O)N/N=C/c1cn(CC(C)COc2ccccc2)c2ccccc12 (stereo unspecified)	none
O=C(O)CCn1cc(/C=C2\NC(=S)N(c3ccccc3)C2=O)c(-c2ccc(Br)cc2)n1	none
CC12CC(O)C3C(CCC4=CC(=O)CCC43C)C1CCC2=CCO (stereo unspecified)	none (no result: NF-kB expr up, APP 5'UTR act, FLuc inh counter, FLuc act counter, PPC-1+TRAIL kill)
COCCNC(=O)c1onc(CSc2ccccc2F)c1C(=O)O	PPC-1+TRAIL kill 55.0
CCN1C(=O)/C(=C/C=C2/SCCN2C)SC1=S	NF-kB expr up 4.7
O=C(Nc1ccc2c(c1)OCO2)c1cnn2c(C(F)(F)F)cc(-c3ccco3)nc12	none
O=C(NCCc1cccs1)c1ccc(Cl)cc1	none (no result: NF-kB expr up, APP 5'UTR act, FLuc inh counter, FLuc act counter)
O=C(CNC(=O)c1ccc(Cl)c([N+](=O)[O-])c1)NCC1CCCO1 (stereo unspecified)	none (no result: NF-kB expr up, APP 5'UTR act, FLuc inh counter, FLuc act counter, PPC-1+TRAIL kill)
Cc1ccc(S(=O)(=O)N2C[C@@H]3[C@H]4CC[C@H](C4)[C@@H]3[C@@H](C)[C@@H]2c2ccn([Si](C(C)C)(C(C)C)C(C)C)c2)cc1	none (no result: NF-kB expr up, APP 5'UTR act, FLuc inh counter, FLuc act counter, PPC-1+TRAIL kill)
CCN1CCN(C2=C(NS(=O)(=O)c3ccc(NC(C)=O)cc3)C(=O)c3ccccc3C2=O)CC1	none (no result: NF-kB expr up, APP 5'UTR act, FLuc inh counter, FLuc act counter, PPC-1+TRAIL kill)
COc1cc(/C=N/Nc2nc3ccccc3[nH]2)cc(OC)c1O	FLuc inh counter 61.1
Cc1ccc(C(=O)Nc2ccc3nc(C)sc3c2)s1	NF-kB expr up 6.58, APP 5'UTR act 166.7
N/C(=N\OC(=O)CCC1CCCC1)c1ccccn1	FLuc inh counter 84.2
